Screening results as filed in PubChem BioAssay.
KCNQ1 inh: inhibitors of human KCNQ1 channel, primary screen, cell-based, thallium flux, high-throughput. CHO-K1 KCNQ1, FluxOR thallium flux fluorescence; active compounds read high. B-score at 10 µM. 310,000 compounds, 1.3% hits. AID 2642, 2010;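 active = compounds whose thallium flux B-score, printed positive for inhibition, exceeds three library SD while starting fluorescence stays within three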;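 also: channel opened by potassium depolarization with thallium stimulus after 20 min compound exposure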
KCNK3 block: human KCNK3 channel inhibitors, primary screen, CHO cells, FluxOR thallium flux, B-score; Potassium channel subfamily K member 3 (Homo sapiens), O14649; FluxOR fluorescence; active compounds read low; B-score at 10 µM; 340,000 compounds, 0.84% hits; AID 602410, 2012;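 active = B-score under library mean minus 4 SD, starting fluorescence ratio at most library mean plus 5 SD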;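 also: more negative B-score means stronger inhibition of thallium flux through KCNK3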
KCNQ1 act: potentiators or activators of KCNQ1 channel, primary screen, cell-based, thallium flux, high-throughput; Potassium voltage-gated channel subfamily KQT member 1 (Homo sapiens), P51787; CHO-K1 KCNQ1, thallium flux FluxOR fluorescence; active compounds read high; B-score at 10 µM; 310,000 compounds, 0.35% hits; AID 2648, 2010;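 active = fluorescence ratio B-score, a plate-corrected score, at least three library SD, with initial intensity B-score within 5 SD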
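Doses: Single concentration per compound, DMSO matched to controls | Test system: KCNQ1-transfected CHO-K1 cells | Timing: 90 min dye loading and 20 min compound exposure, both at room temperature | Measured by: Kinetic FluxOR thallium fluorescence, 10-s 1-Hz baseline, 110-s post-stimulus read | Medium: Assay buffer with matched DMSO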
hERG rescue: hERG rescue from dofetilide block, primary screen, cell-based, CHO-hERG, FluxOR thallium flux, dofetilide IC70; activation (rescue from dofetilide block), less the hit threshold, % at 10 µM; 310,000 compounds, 0.51% hits; dofetilide IC70 present;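 active = activation above the mean of controls blocked by dofetilide plus 5 SD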;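 also: thallium influx through hERG after potassium depolarization seen as dye fluorescence rise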
Cl transport mod: KCC2 cotransporter modulators, thallium flux, primary screen, cell-based, HEK293 KCC2, FluoZin-2 fluorescence, MLSMR. Solute carrier family 12 member 5 (Homo sapiens), Q9H2X9. KCC2 cells, thallium flux FluoZin-2 fluorescence. B-score of Tl+ flux slope (higher = more flux/activation; lower = inhibition) at 10 µM. 190,000 compounds, 2.2% hits. AID 1456, 2008;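 active = thallium flux slope and its plate-corrected score both differing from the plate sample mean at a set confidence after two filtering rounds, in either direction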;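 also: slope of fluorescence scaled to starting intensity during 10 to 20 s after thallium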
KCNK9 block: KCNK9 potassium channel inhibitors, primary screen, HEK293 cells, thallium flux. B-score at 10 µM. 310,000 compounds, 1.2% hits. AID 488922, 2010. FluxOR thallium flux fluorescence; active compounds read low. Potassium channel subfamily K member 9 (Homo sapiens), Q9NPC2;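 active = ratio B-score over 3 SD below the library mean, with starting fluorescence within 5 SD of its mean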;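 also: negative B-score means less thallium flux so channel inhibition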
KCNK9 block conf: KCNK9 potassium channel inhibitors, confirmation, HEK293 cells, thallium flux, duplicate; shares compounds with KCNK9 block; FluxOR thallium flux fluorescence; inhibition, % at 10 µM; 4,900 compounds, 43% hits; AID 492992, 2010;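 active = thallium signal inhibited by more than 5 SD of the compound-free buffer control wells, on both duplicate plates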;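 also: 0% = assay buffer control wells without compound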
Kir21 sel: mouse Kir2.1 channel inhibition, confirmation, selectivity assay for KCNK9 modulator project, cell-based, HEK293, thallium flux; 4,900 compounds, 4% hits; shares compounds with KCNK9 block; Kir2.1 cells, FluxOR thallium flux fluorescence; inhibition, % at 10 µM; AID 492993, 2010;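 active = thallium signal drop more than 5 SD beyond the mean of the no-compound control wells, seen in both duplicate plates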;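 also: signal is fluorescence rise after thallium addition divided by baseline fluorescence; plate controls were assay buffer only for no effect and full block by chlorpromazine control for full effect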
HEK293 Tl ctr: thallium flux in non-induced HEK293 cells, confirmation, counter-screen for KCNK9 inhibitor project, cell-based, second counter screen, non-induced KCNK9-HEK293; shares compounds with KCNK9 block; FluxOR thallium flux; inhibition, % at 10 µM; 4,900 compounds, 40% hits; AID 492997, 2010;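 active = thallium signal drop beyond 5 SD of the untreated control mean, on both duplicate plates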;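 also: plate controls were buffer only IC0 wells for no effect and SID17386958 at its maximal inhibitory level for full effect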
Numbers without * were called inactive; i = inactive; nt = no result given. Rows were chosen to be rich in hits. Some 4.1% of all compounds tested hit in one or more screens of this group.

SMILES	KCNQ1 inh	KCNK3 block	KCNQ1 act	hERG rescue	Cl transport mod	KCNK9 block	KCNK9 block conf	Kir21 sel	HEK293 Tl ctr
CCN(CC)c1ccc(NC(=O)c2ccco2)cc1	i	i	i	-10.1	-0.00594	i	nt	nt	nt
CC1=NN(C(=O)COc2ccc(C)c(C)c2)C(O)(c2ccc(Cl)cc2)C1 (stereo not drawn)	i	i	i	-5.1	0.182	-13.8*	50.0%*	i	35.0%*
CC(OC(=O)c1cc(=O)[nH]c2ccccc12)C(=O)NC1CCCCC1C (stereo not drawn)	i	i	i	-7.7	nt	i	nt	nt	nt
CC(NC(=S)NC1CCCCC1)c1ccccc1 (stereo not drawn)	i	i	i	-5.8	nt	i	nt	nt	nt
COc1ccc2c(c1)C1=NN(/C(C)=C/C(C)=O)C(c3cccc(F)c3)C1CC2 (stereo not drawn)	i	i	i	-16.2	-1.39	-11.6*	44.0%*	i	33.0%*
Oc1ccc(/C=N/NC(=S)Nc2cccnc2)c(O)c1O	i	i	i	-11.3	0.357	i	nt	nt	nt
COCC(=O)N(Cc1ccco1)c1nnc(C2CCOC2)s1 (stereo not drawn)	i	i	i	4.5	nt	i	nt	nt	nt
CCCOc1ccc(-c2c(=O)n(O)c3ccccc3[n+]2[O-])cc1	i	i	i	28.3*	nt	-8.88*	i	i	i
COc1ccccc1Cn1c(=S)[nH]c2cc(C(=O)NCc3cccnc3)ccc2c1=O	i	i	i	-0.8	0.0192	i	nt	nt	nt
C/C(=N/NC(=O)c1ccccc1)c1ccc(NC(=O)C(F)(F)F)cc1	i	i	i	-3.7	0.342	i	nt	nt	nt
CCOC(=O)NN1C(=O)c2ccccc2NC1(C)C	i	i	i	-11.6	0.447	i	nt	nt	nt
O=C(OCc1cc(=O)n2cc(Br)ccc2n1)c1ccc(Cl)c(S(=O)(=O)NCc2ccccc2)c1	i	i	i	-9.5	-1.22	-10.9*	i	i	i
O=C(O)/C=C\c1ccccc1Oc1cccc(Cl)c1	i	i	i	-3.4	-2.6	i	nt	nt	nt
COc1ccc(OC)c(Nc2ncnc3sc(-c4ccccc4)cc23)c1	i	i	i	-8.6	0.772	-10.9*	i	i	31.5%*
Cc1ccc(C)c(NC(=S)Nc2ncccc2C)c1	i	i	i	-10.9	0.43	i	nt	nt	nt
COc1cccc(CN2CCN(Cc3cccc(Br)c3)CC2)c1OC	i	i	i	-8.2	nt	i	i	i	i
COc1ccccc1C1N=C(c2ccccc2C)NO1 (stereo not drawn)	i	i	i	-3.8	nt	i	nt	nt	nt
